Source: ChEMBL document CHEMBL1139503, “Varenicline: an alpha4beta2 nicotinic receptor partial agonist for smoking cessation” (J Med Chem, 2005)

Assays:
[1] = target: Neuronal acetylcholine receptor; alpha3/beta4 (Homo sapiens, UniProt P30926+P32297); assay: Inhibition of [3H]epibatidine binding to nicotinic acetylcholine receptor alpha3-beta4 of human IMR32 cells; format: cell-based, IMR-32
In short: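 Displacement of [3H]-epibatidine from IMR32 cell preparations; N = 3 determinations.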

[2] = target: Neuronal acetylcholine receptor subunit alpha-7 (Rattus norvegicus, UniProt Q05941); assay: Inhibition of [125I]alpha-bungarotoxin binding to nicotinic acetylcholine receptor alpha-7 subunit in rat GH4C1 cells; format: cell-based, GH4-C1
[3] = target: T1, Neuronal acetylcholine receptor; alpha4/beta2 (Homo sapiens) (UniProt P17787+P43681); assay: Percent antagonist activity against 10 uM nicotine at human nicotinic acetylcholine receptor alpha4-beta2 at 10 uM; format: functional
[4] = target: Neuronal acetylcholine receptor; alpha4/beta2 (Rattus norvegicus, UniProt P09483+P12390); assay: Inhibition of [3H]nicotine binding to nicotinic acetylcholine receptor alpha4-beta2 of rat cortex
In short: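 Radioligand displacement in rat cortex tissue; N = 3 determinations.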

[5] = target: T1, Neuronal acetylcholine receptor; alpha4/beta2 (Homo sapiens); assay: Percent agonist activity relative to 10 uM (-)-nicotine at human nicotinic acetylcholine receptor alpha4-beta2 at 10 uM; format: functional
In short: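 Electrophysiology in Xenopus oocytes expressing human α4β2 nAChR. Compound applied alone at 10 µM. Current compared with the response to 10 µM (-)-nicotine (chosen over EC50 level to limit desensitization) and expressed as percent; N = 3, SEM ≤10%.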

[6] = target: Acetylcholine receptor (Torpedo californica, UniProt P02710+P02712+P02714+P02718); assay: Inhibition of [125I]alpha-bungarotoxin binding to nicotinic acetylcholine receptor alpha1 beta gamma delta of electroplax; format: protein-complex assay
In short: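 Competition binding with [125I]-α-bungarotoxin on electroplax membranes; N = 3 determinations.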

Neuronal acetylcholine receptor; alpha3/beta4, sequence (P30926 whole entry): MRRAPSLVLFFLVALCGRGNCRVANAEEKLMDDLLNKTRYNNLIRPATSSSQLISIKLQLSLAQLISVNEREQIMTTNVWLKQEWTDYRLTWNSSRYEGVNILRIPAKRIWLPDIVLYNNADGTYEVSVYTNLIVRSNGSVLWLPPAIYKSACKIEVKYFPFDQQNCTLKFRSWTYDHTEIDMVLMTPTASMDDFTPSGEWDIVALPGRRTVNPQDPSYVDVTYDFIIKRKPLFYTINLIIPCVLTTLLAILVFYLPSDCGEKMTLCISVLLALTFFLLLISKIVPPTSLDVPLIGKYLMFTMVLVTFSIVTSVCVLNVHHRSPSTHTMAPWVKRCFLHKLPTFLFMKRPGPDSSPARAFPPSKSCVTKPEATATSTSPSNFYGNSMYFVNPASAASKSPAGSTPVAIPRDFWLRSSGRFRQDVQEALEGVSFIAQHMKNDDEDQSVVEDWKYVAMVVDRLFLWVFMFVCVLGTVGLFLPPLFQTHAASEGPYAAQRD
Neuronal acetylcholine receptor; alpha3/beta4, sequence (P32297 whole entry): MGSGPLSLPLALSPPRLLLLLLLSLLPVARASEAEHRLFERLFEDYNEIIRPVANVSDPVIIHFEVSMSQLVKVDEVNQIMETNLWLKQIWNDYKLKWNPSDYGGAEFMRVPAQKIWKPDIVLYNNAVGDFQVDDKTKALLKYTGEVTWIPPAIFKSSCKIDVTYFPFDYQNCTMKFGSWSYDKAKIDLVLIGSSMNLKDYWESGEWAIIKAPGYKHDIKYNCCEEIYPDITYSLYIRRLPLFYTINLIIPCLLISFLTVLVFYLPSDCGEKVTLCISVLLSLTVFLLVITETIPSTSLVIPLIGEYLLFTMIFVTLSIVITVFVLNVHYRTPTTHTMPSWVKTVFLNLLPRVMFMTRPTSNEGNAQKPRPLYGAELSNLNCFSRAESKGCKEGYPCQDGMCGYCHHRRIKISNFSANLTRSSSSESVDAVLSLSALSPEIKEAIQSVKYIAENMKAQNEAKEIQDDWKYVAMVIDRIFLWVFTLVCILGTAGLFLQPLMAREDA
Neuronal acetylcholine receptor subunit alpha-7, sequence (Q05941 whole entry): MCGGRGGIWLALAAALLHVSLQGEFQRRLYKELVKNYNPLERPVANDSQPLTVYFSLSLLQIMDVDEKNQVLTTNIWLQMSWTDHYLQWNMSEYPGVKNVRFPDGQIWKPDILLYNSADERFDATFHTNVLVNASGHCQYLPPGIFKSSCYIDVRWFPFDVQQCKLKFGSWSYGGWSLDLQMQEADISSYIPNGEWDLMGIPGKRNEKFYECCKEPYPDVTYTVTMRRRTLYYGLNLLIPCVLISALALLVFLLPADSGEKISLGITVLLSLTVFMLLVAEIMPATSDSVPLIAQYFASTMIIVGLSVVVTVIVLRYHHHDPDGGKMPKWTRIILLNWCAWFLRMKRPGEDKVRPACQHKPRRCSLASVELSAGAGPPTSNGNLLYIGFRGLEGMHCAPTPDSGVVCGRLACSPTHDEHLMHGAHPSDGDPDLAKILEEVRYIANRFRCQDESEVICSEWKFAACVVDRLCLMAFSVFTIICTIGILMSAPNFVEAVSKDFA
Neuronal acetylcholine receptor; alpha4/beta2, sequence (P09483 whole entry): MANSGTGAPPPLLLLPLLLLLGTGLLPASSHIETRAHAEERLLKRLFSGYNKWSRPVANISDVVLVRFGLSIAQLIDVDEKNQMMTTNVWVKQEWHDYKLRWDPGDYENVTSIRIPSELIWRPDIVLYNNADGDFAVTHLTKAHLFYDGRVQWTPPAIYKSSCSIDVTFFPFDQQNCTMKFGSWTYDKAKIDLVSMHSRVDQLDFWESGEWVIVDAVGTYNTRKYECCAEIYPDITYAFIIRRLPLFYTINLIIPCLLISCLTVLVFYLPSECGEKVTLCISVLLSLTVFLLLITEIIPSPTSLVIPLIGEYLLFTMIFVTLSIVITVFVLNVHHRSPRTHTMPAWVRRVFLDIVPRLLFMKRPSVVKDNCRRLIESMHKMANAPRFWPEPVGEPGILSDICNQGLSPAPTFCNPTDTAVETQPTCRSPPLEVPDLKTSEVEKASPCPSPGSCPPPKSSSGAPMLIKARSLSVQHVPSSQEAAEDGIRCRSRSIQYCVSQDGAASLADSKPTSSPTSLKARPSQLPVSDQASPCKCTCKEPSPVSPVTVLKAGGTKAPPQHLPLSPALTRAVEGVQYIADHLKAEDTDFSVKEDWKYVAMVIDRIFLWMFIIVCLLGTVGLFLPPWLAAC
Neuronal acetylcholine receptor; alpha4/beta2, sequence (P12390 whole entry): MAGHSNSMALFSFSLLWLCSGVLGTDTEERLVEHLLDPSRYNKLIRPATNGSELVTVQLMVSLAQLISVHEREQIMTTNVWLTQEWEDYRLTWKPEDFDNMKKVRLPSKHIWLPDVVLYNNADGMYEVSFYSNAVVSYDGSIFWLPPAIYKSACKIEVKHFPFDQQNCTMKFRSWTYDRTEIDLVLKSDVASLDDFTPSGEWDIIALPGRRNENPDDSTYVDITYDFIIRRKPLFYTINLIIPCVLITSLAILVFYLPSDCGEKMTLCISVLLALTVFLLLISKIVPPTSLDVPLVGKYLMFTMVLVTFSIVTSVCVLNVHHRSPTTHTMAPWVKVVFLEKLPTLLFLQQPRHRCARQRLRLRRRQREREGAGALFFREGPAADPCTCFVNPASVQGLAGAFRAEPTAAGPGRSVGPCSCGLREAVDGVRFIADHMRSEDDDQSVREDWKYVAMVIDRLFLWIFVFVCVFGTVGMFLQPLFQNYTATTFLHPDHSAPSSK
Acetylcholine receptor, sequence (P02710 whole entry): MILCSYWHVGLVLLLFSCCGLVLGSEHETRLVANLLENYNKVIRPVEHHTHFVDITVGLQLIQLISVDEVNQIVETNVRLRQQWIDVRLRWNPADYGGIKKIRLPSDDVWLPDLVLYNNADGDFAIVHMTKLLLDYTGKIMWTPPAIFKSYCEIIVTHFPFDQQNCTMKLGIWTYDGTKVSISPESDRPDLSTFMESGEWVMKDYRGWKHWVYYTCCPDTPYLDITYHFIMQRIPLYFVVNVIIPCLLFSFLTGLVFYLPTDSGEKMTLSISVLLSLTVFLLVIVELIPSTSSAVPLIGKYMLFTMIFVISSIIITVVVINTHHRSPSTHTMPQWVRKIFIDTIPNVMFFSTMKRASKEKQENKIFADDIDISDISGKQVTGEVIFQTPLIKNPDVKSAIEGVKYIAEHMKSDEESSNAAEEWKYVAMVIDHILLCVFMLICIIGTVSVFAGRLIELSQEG
Acetylcholine receptor, sequence (P02712 whole entry): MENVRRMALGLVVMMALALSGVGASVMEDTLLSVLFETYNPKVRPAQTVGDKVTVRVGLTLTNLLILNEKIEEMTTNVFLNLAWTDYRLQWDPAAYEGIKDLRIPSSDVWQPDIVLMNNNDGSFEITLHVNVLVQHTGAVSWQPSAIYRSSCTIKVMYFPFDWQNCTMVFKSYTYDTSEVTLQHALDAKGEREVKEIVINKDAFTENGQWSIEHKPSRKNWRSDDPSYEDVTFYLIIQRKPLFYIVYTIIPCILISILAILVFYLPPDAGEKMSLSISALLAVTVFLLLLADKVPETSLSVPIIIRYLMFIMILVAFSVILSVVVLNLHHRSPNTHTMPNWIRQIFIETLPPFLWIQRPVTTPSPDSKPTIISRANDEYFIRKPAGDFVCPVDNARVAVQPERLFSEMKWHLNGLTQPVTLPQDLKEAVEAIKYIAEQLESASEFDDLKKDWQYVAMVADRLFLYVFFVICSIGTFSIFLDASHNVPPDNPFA
Acetylcholine receptor, sequence (P02718 whole entry): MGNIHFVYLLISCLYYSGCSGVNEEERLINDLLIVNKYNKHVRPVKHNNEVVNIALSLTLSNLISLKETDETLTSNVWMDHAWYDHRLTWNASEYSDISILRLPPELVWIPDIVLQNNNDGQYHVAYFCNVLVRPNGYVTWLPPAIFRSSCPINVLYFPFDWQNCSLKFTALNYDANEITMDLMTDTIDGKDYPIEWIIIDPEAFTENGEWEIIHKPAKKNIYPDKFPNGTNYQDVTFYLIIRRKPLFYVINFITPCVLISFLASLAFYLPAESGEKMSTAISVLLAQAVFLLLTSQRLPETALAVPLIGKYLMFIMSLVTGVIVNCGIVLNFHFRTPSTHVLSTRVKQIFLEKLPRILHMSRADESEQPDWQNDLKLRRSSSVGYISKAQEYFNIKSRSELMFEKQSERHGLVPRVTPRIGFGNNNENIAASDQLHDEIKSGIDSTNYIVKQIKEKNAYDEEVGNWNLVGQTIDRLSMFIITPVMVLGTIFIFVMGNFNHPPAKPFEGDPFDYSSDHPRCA
Acetylcholine receptor, sequence (P02714 whole entry): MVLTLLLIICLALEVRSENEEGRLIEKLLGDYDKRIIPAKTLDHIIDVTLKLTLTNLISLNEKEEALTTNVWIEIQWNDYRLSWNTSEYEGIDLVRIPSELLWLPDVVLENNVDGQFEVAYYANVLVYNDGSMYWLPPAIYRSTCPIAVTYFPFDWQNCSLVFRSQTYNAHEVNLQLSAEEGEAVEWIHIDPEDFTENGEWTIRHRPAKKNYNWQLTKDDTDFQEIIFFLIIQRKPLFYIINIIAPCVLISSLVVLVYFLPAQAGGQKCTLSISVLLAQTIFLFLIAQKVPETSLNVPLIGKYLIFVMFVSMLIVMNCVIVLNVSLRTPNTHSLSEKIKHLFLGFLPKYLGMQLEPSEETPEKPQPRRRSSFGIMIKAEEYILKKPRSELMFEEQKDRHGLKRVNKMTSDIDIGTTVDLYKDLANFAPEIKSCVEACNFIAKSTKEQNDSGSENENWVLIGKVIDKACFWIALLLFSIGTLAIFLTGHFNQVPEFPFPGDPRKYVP

SMILES | Ki [1] | Ki [2] | inhibition [3] | Ki [4] | Response [5] | Ki [6]
c1ccc2c(c1)C1CNCC2C1 | 2850 nM | > 5000 nM | 35% | 20 nM | 0% | 370 nM
c1cnc2cc3c(cc2n1)[C@@H]1CNC[C@H]3C1 | – | 322 nM | 34% | 0.06 nM | 68% | 3540 nM
O=[N+]([O-])c1ccc2c(c1)C1CNCC2C1 (racemic) | 210 nM | 7340 nM | 20% | 0.75 nM | 65% | 690 nM
O=c1cccc2n1C[C@@H]1CNC[C@H]2C1 (single isomer, unassigned) [CYTISINICLINE] | 840 nM | 4200 nM | 30% | 0.17 nM | 56% | 250 nM
CN1CCC[C@H]1c1cccnc1 [NICOTINE] | – | – | – | – | 100% | 6270 nM
